IMP-1 inhibitor – inhibitors of Pseudomonas aeruginosa IMP-1 metallo-beta-lactamase | purified IMP-1, nitrocefin hydrolysis, epi-absorbance fluorescence | inhibition, % at 5.6 µM | 290,000 compounds, 0.45% hits | AID 1556;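 active = inhibition above the mean plus 3 SD of all compounds in the same screening run, cut at about 4.5% in these data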;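 also: 0% = IMP-1 with DMSO and 100% = DMSO wells lacking enzyme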
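Material – recombinant IMP-1 enzyme, purified · Amount – IMP-1 0.2 nM before substrate addition · Medium – HEPES buffer pH 7.1 with ZnSO4 and Brij 35 · Timing – 25 °C, 15 min preincubation, 25 min reaction · Measured by – plate fluorescence quenching by hydrolysis product, ex 480/em 530 nm · Read-out – percent enzyme inhibition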
VIM-2 inhibitor – inhibitors of Pseudomonas aeruginosa VIM-2 metallo-beta-lactamase | purified VIM-2, nitrocefin hydrolysis, epi-absorbance fluorescence | 290,000 compounds, 0.89% hits | inhibition, % at 5.6 µM;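 active = inhibition above the mean of all tested compounds plus 3 SD, cutoff set per screening run, cut at about 7.5% in these data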;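 also: red hydrolysis product quenches plate fluorescence so inhibitors raise well fluorescence; 0% = enzyme with DMSO and 100% = DMSO without enzyme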
proCasp3 act – activators of human procaspase-3; P42574; recombinant procaspase-3 D3A, Ac-DEVD-pNA absorbance 405 nm; activation, % at 8.5 µM; 330,000 compounds, 0.11% hits; AID 463141;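 active = activation above the mean of all tested compounds plus 3 SD, cut at about 21% in these data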;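 also: 0% = DMSO alone and 100% = DMSO wells spiked with extra 5 µM PC-3 D3A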
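Assay system – Procaspase-3 D3A mutant, all three cleavage aspartates alanine · Controls – DMSO-only low control, 5 µM PC-3 D3A high control · Schedule – 1 h compound preincubation, 2 h substrate hydrolysis at 25 °C · Signal – 405 nm absorbance of p-nitroaniline, reads at 0 and 120 min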
PolyA inhibitor – blocks polyadenylation in yeast reporter cells; activity score, % at 12 µM; 300,000 compounds, 0.02% hits; AID 1875; S. cerevisiae SKY197-pL101 polyadenylation reporter, beta-gal luminescence; efflux-impaired pdr1/pdr3 knockout yeast; score 100 = 6 SD above DMSO;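 active = lowest replicate activity score at least 50, where 100 means six control SD above control mean; inconclusive = lowest score under 50 but half or more replicates reach 50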;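 also: yeast exposed to compound for 9 h at 30 °C; higher score means more reporter readthrough which indicates perturbed polyadenylation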
proCasp7 act – activates human procaspase-7, counter-screen for procaspase-3 activators. P55210. recombinant procaspase-7, Ac-DEVD-pNA absorbance 405 nm; D23A/D198A/D206A triple mutant, cannot self-cleave; scale: DMSO 0, 5 µM enzyme 100. activation, % at 8.5 µM. 330,000 compounds, 0.093% hits. AID 463210;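 active = percent activation above the screen-wide mean plus 3 SD, cut at about 25% in these data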
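Assay system – Uncleavable procaspase-7 mutant enzyme · Quantity – 2 µM procaspase-7 mutant as dispensed · Times – 1 h preincubation, 2 h reaction · Dosing – single nominal 8.5 µM compound dose, 0.8% DMSO final · Buffer or medium – Zinc-free 50 mM HEPES buffer, pH 7.4, with NaCl and Triton X-100 · Detection – Epi-absorbance of released pNA at 405 nm, two timepoints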
Neddyl block – inhibitors of human cullin neddylation; TR-FRET cullin neddylation, biochemical; P61081+Q13564; AID 651699; calls only at 25 µM; 360,000 compounds, 0.58% hits; in the data active = inhibition above about 36%
Target sequence (P61081 whole entry, looked up): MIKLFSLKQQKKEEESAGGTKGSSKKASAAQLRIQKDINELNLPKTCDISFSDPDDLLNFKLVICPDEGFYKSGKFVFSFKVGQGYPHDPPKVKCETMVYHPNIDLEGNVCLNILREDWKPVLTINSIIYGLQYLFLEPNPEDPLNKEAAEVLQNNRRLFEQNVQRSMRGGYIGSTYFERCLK
Target sequence (Q13564 whole entry, looked up): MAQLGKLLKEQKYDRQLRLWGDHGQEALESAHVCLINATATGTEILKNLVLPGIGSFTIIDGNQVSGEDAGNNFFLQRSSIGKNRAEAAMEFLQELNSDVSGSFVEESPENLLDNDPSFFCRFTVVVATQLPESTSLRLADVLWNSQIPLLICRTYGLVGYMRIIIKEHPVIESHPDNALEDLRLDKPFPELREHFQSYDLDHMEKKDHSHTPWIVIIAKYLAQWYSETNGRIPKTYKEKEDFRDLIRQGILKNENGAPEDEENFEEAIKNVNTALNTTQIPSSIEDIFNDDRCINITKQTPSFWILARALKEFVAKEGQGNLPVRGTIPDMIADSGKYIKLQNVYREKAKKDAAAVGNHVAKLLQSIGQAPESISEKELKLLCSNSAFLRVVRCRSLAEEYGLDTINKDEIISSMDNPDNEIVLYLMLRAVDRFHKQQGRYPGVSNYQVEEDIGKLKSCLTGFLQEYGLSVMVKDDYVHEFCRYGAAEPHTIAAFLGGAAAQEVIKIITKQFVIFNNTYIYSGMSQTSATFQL
PC3 D3A act – activates human procaspase-3, dual activator counter-screen | shares compounds with proCasp7 act | recombinant PC-3 D3A, Ac-DEVD-pNA absorbance 405 nm; aspartates 9, 28, 175 changed to alanine; 100% = enzyme control | activation, % at 8.5 µM | 290 tested, under 10 active;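 active = mean percent activation across triplicates above a set limit taken from the earlier primary procaspase-3 screen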;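 also: 0% = DMSO wells and 100% = DMSO wells with 5 µM added PC-3 D3A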
PC7 dual conf – confirmation of dual procaspase activators: human procaspase-7 activation; shares compounds with proCasp7 act; recombinant procaspase-7, Ac-DEVD-pNA absorbance 405 nm; D23A/D198A/D206A mutant that cannot self-cleave; activation, % at 8.5 µM; 290 tested, under 10 active;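 active = mean activation above a set limit carried over from the earlier primary screen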;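 also: 0% = DMSO only and 100% = DMSO with added 5 µM PC-7 enzyme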
* marks the source's active call; other numbers are inactive results; i = inactive; ? = inconclusive; . = no result shown; + = active, no number. In the library only some 1.7% were active in any assay of this set; here they are far more common.

SMILES	IMP-1 inhibitor	VIM-2 inhibitor	proCasp3 act	PolyA inhibitor	proCasp7 act	Neddyl block	PC3 D3A act	PC7 dual conf
Nc1c(S(=O)(=O)c2cccs2)c2nc3ccccc3nc2n1Cc1ccccc1	-3.3	-2.5	44.3*	6.7	54.7*	.	-29.4	-35.5
COc1cccc2cc(-c3nc(-c4cccs4)cs3)c(=O)oc12	0.2	-0.3	16.6	-0.1	65.4*	+	13.1	4.1
COc1cccc(-c2cc3nc(-c4ccccc4)cc(N4CCCC(O)C4)n3n2)c1 (stereo unspecified)	0.0	-5.0	36.3*	-34.4	49.9*	i	-10.8	-11.0
N#Cc1cc2cc3c(cc2nc1N1CCCCC1)OCCO3	0.1	-2.0	19.1	-7.1	37.9*	i	-27.7	-35.8
Cc1ccc(NC(=O)Cn2cnc3c(=O)n(C)c(=O)n(C)c32)c(C)c1	-2.4	-1.6	1.2	8.8	1.0	i	.	.
N#Cc1c2c(c(Nc3ccccc3)n3c1nc1ccccc13)CCC2	-1.0	1.5	10.6	?	61.2*	.	3.8	0.9
Cc1ccc(-c2cc(-c3ccc(F)cc3)nc(N)c2C#N)o1	0.5	-3.6	41.9*	-10.2	49.6*	.	-29.4	-33.9
COc1ccc(-n2c(N)c(C(=O)NCc3ccco3)c3nc4ccccc4nc32)cc1	-3.2	-0.7	-5.1	-1.4	44.2*	.	-30.4	-36.8
COC(=O)C1=C(C)NC(C)=C(C(=O)OC)C1c1ccc(OC(=O)c2oc3ccccc3c2C)c(OC)c1	-1.3	-3.8	35.4*	14.7	81.1*	.	4.2	5.3
O=C(NNC(=O)c1cc2cc3ccccc3nc2s1)c1cccc(C(F)(F)F)c1	-0.3	-3.8	0.0	-10.4	26.0*	i	-23.0	-19.1
COc1ccc(-c2nc3ccccc3nc2-c2ccc(OC)cc2)cc1	-0.9	-1.9	31.8*	-78.3	32.6*	.	-29.5	-35.6
Cc1cccc2c1c(N=NC(N)=S)c(O)n2C1OC(CO)C(O)C(O)C1O (stereo unspecified)	-3.8	-2.5	-7.6	12.4	-4.2	i	.	.
Cc1cc(N/N=C/c2cccc(Cl)c2)nc(NCc2ccccc2)n1	-3.0	-0.6	-0.3	-2.7	-0.3	i	.	.
COc1cc(-n2c(N)c(C(=O)NCc3ccco3)c3nc4ccccc4nc32)cc(OC)c1OC	-1.1	1.3	1.9	-10.9	42.9*	i	-28.4	-36.2
COc1ccccc1N1CCN(C(=O)CCCn2c(=S)[nH]c3ccccc3c2=O)CC1	.	.	.	.	.	i	.	.
COc1ccc2c(c1OC)C(=O)OC2CC(=O)c1ccc(N(C)C)cc1 (stereo unspecified)	-4.0	-3.8	44.1*	-1.3	41.3*	i	40.9*	29.7*
C=CCOc1ccc(C2C(C#N)=C(N)N(Nc3ccccc3)C3=C2C(=O)CC(C)(C)C3)cc1OC (stereo unspecified)	-3.1	-3.3	19.1	-9.1	34.5*	.	-3.9	-5.7
COC(=O)CSc1nnc(CNC(=O)c2ccccc2F)n1-c1ccccc1	-3.0	-3.4	-2.8	-2.7	1.7	i	.	.
COc1ccc(-c2cc3nc(-c4ccccc4)cc(N4CCC5(CC4)OCCO5)n3n2)cc1	-1.0	-3.8	23.2*	-12.4	35.6*	i	-28.5	-36.0
COc1ccc(-n2c(N)c(C(=O)NCc3ccco3)c3nc4ccccc4nc32)cc1OC	-0.6	1.8	11.8	-6.2	32.0*	i	-29.3	-34.5
COC(=O)C1=C(C)NC(=O)NC1c1ccc(N2CCC(c3ccccc3)=N2)cc1 (stereo unspecified)	-0.4	-1.2	84.8*	1.0	37.6*	.	-30.1	-34.6
CC(=O)NCCC1CCCCN1Cc1nc(Cc2cccc(C(F)(F)F)c2)no1 (stereo unspecified)	-0.5	-1.5	2.5	-9.1	6.0	i	.	.
CCCCN(CCCC)S(=O)(=O)c1ccc(OC)c2ncccc12	-1.6	-0.5	-0.9	-2.5	5.4	i	.	.
Cc1cc(C)nc(Nc2ccc(O)cc2)n1	-0.8	-1.1	8.4	-8.4	0.6	i	.	.
COc1ccc(N(CC(=O)NCc2ccccc2Cl)S(=O)(=O)c2c(C)noc2C)cc1	-5.4	0.3	3.3	1.3	0.5	i	.	.
SMILES	IMP-1 inhibitor	VIM-2 inhibitor	proCasp3 act	PolyA inhibitor	proCasp7 act	Neddyl block	PC3 D3A act	PC7 dual conf
CSc1ccc(S(=O)(=O)N2CCC(C(=O)NCc3cccnc3)CC2)cc1	-2.3	-3.3	-2.9	5.4	-5.8	i	.	.
Cc1cc(C)c2c(N)c(C(=O)c3ccccc3)oc2n1	-3.3	-0.9	-2.5	10.2	-11.7	i	.	.
Cc1cc(C)c(C#N)c(OCC(=O)c2ccc(Br)cc2)n1	-0.4	-0.5	3.8	-30.4	45.7*	i	-5.3	-3.0
CCOC(=O)N1CCN(C(=O)Cn2nc(C)c3sc4ccccc4c3c2=O)CC1	-2.5	2.5	0.2	6.5	-6.2	i	.	.
CCOC(=O)c1ccc2nc(NC(=O)c3ccco3)sc2c1	-5.5	-0.4	24.2*	-14.6	30.3*	.	-29.4	-36.4
CCn1ncc(/C=C/C(=O)C2CC2)c1C	-3.5	-0.2	5.9	-8.6	6.1	i	.	.
COc1ccccc1NC(=O)CN1C(=O)C(C)Oc2ccccc21 (stereo unspecified)	-1.1	-2.5	-5.3	12.0	4.4	i	.	.
COc1ccc(CC(=O)Nc2nn(C)c3nc4c(C)cccc4cc23)cc1	-1.2	-1.2	22.8*	3.1	40.4*	i	-29.5	-35.1
CCN(Cc1ccccc1)c1ccc(/C=N/NC(=S)NC(C)C)cc1	-1.5	-0.9	23.4*	-15.6	30.4*	.	-0.3	2.1
Cc1ccc(S(=O)(=O)NC(=O)C2(C)CCN2C(=O)Cc2ccc(-c3ccccc3)cc2)nc1 (stereo unspecified)	.	.	.	.	.	i	.	.
O=C(Cn1c2ccccc2c(=O)c2ccccc21)Nc1cccc(F)c1	-1.8	-1.6	49.8*	-2.8	93.0*	i	-28.4	-37.8
Cc1nn(-c2ccccc2)c2[nH]c(=O)cc(C(F)(F)F)c12	-3.4	-0.1	1.1	12.2	0.6	i	.	.
Nc1ccc(-n2c(N)c(C(=O)NCc3ccc4c(c3)OCO4)c3nc4ccccc4nc32)cc1	-3.1	-1.2	-4.6	7.4	44.3*	i	-29.1	-31.2
c1ccc(-c2nc(NCc3ccco3)c3oc4ccccc4c3n2)cc1	-3.6	-1.5	4.9	-36.1	-3.5	i	.	.
CCCCNC(=O)C1(C)CCC(=O)N1CC(F)(F)F (stereo unspecified)	.	.	.	.	.	i	.	.
COc1ccc(N2CCN(C(=S)Nc3ccccc3OC)CC2)cc1	-3.1	-2.2	-9.2	-5.5	-1.6	i	.	.
